In ChEMBL document CHEMBL1141790, “Sodwanone S, a triterpene from the marine sponge Axinella weltneri” (J Nat Prod, 2005):
Converted amounts (≈) assume the structure as drawn.

Assays:
Format in all cases: functional, cell-based
LNCaP = assay: Cytotoxicity against human LNCAP cells by SRB assay
Method in brief: (§1)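 Compounds were run across a panel of 13 human tumor cell lines. Potency is expressed as IC50 in μg/mL.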

SK-BR-3 = assay: Cytotoxicity against human SKBR3 cells by SRB assay; method in brief: as §1
HeLa [1] = assay: Cytotoxicity against human HeLa cells by SRB assay; method in brief: as §1
SK-MEL-28 = assay: Cytotoxicity against human SK-MEL-28 cells by SRB assay; method in brief: as §1
[2] = Cytotoxicity against human ecteinascidin-743-resistant IGROV cells by SRB assay; method in brief: as §1
HT-29 = assay: Cytotoxicity against human HT-29 cells by SRB assay; method in brief: as §1
PANC-1 = assay: Cytotoxicity against human PANC1 cells by SRB assay; method in brief: as §1
LoVo [3] = assay: Cytotoxicity against human doxorubicin-resistant LoVo cells by SRB assay; method in brief: as §1
[4] = Cytotoxicity against human IGROV cells by SRB assay; method in brief: as §1
A549 = assay: Cytotoxicity against human A549 cells by SRB assay; method in brief: as §1
DU-145 = assay: Cytotoxicity against human DU145 cells by SRB assay; method in brief: as §1
LoVo [5] = assay: Cytotoxicity against human LoVo cells by SRB assay; method in brief: as §1
HeLa [6] = assay: Cytotoxicity against human aplidine-resistant HeLa cells by SRB assay; method in brief: as §1

Row | SMILES | IC50 (LNCaP) [µg/mL] | IC50 (SK-BR-3) [µg/mL] | IC50 (HeLa [1]) [µg/mL] | IC50 (SK-MEL-28) [µg/mL] | IC50 [2] [µg/mL] | IC50 (HT-29) [µg/mL] | IC50 (PANC-1) [µg/mL] | IC50 (LoVo [3]) [µg/mL] | IC50 [4] [µg/mL] | IC50 (A549) [µg/mL] | IC50 (DU-145) [µg/mL] | IC50 (LoVo [5]) [µg/mL] | IC50 (HeLa [6]) [µg/mL]
1 | CC1=C(CC[C@H]2[C@]3(C)CCC(=O)C(C)(C)O[C@H]3CC[C@]2(C)O)[C@@]2(C)CCC(=O)C(C)(C)C2=C(O)C1=O [SODWANONE A] | 3.8 (≈ 7.59 µM) | > 10 | 2.1 (≈ 4.19 µM) | 7.5 (≈ 15 µM) | 0.068 (≈ 0.136 µM) | > 10 | 0.7 (≈ 1.4 µM) | 0.3 (≈ 0.599 µM) | 1.7 (≈ 3.4 µM) | 3.5 (≈ 6.99 µM) | 1.8 (≈ 3.6 µM) | 8.5 (≈ 17 µM) | 2.9 (≈ 5.79 µM)
2 | CC1=C(CC[C@@H]2[C@@]3(CC[C@@H]4OC(C)(C)C(=O)CC[C@]42C)CO3)[C@@]2(C)CCC(=O)C(C)(C)C2=C(O)C1=O [SODWANONE G] | 4.3 (≈ 8.62 µM) | > 10 | 5.4 (≈ 10.8 µM) | > 10 | 2.7 (≈ 5.41 µM) | > 10 | 3.1 (≈ 6.22 µM) | 2.7 (≈ 5.41 µM) | 5 (≈ 10 µM) | > 10 | > 10 | > 10 | 4.2 (≈ 8.42 µM)
3 | C[C@H]1CC[C@@H]2OC(C)(C)[C@@H](O)CC=C2[C@@]1(C)CC[C@H]1[C@]2(C)CCC(=O)C(C)(C)O[C@H]2CC[C@]1(C)O [SODWANONE S] | 5 (≈ 10.2 µM) | 3.8 (≈ 7.74 µM) | > 10 | 6.5 (≈ 13.2 µM) | 4.7 (≈ 9.58 µM) | > 10 | 4.1 (≈ 8.35 µM) | 3.3 (≈ 6.72 µM) | > 10 | > 10 | > 10 | 6.9 (≈ 14.1 µM) | > 10
